ChEMBL document CHEMBL3785067, “Synthesis and evaluation of 4-hydroxyl aurone derivatives as multifunctional agents for the treatment of Alzheimer's disease” (Bioorg Med Chem, 2016)

Columns and labels:
[1] = biological target: T1, Amine oxidase [flavin-containing] A (Homo sapiens, UniProt P21397); experiment: Inhibition of human recombinant MAO-A using kynuramine as substrate after 30 mins by fluorescence spectrophotometry
T1 sequence (P21397 whole entry): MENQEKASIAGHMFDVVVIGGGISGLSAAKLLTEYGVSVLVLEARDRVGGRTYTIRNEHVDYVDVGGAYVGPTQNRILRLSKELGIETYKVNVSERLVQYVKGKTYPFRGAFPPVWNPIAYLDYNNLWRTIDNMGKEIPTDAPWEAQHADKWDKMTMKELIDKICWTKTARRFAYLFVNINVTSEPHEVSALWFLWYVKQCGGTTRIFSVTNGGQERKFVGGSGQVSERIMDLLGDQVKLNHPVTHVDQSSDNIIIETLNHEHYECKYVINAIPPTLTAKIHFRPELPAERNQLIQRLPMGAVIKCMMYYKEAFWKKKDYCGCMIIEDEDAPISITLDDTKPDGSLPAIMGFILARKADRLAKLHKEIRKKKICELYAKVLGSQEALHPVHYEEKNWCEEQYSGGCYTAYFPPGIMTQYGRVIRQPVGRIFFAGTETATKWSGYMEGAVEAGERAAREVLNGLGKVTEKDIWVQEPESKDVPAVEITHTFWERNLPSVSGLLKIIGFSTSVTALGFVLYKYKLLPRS

[2] = biological target: T2, Amine oxidase [flavin-containing] B (Homo sapiens, UniProt P27338); experiment: Inhibition of human recombinant MAO-B using kynuramine as substrate after 30 mins by fluorescence spectrophotometry
T2 sequence (P27338 whole entry): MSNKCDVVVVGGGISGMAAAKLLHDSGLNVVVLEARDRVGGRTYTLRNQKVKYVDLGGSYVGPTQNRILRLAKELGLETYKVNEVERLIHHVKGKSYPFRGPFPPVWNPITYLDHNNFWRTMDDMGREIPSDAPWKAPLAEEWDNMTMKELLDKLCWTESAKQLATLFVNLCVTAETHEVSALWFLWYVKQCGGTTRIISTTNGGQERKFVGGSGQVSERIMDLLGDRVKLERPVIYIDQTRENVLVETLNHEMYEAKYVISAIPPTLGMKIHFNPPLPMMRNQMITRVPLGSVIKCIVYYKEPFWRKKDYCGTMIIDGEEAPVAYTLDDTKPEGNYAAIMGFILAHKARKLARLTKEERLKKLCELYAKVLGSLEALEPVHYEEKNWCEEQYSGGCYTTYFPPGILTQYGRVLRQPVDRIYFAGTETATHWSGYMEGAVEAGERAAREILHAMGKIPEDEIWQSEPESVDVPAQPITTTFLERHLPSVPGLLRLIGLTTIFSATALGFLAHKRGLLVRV

[3] = organism: Homo sapiens; experiment: Selectivity ratio of IC50 for human recombinant MAO-A to IC50 for human recombinant MAO-B
[4] = Antioxidant activity assessed as AAPH free radical scavenging activity measured as trolox equivalent at 5 uM preincubated for 15 mins followed by AAPH addition measured every min for 90 mins by fluorescence assay; type: physicochemical; settings: 1.5 h
Summary of the method: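 ORAC-FL in 75 mM phosphate buffer pH 7.40. Sample plus fluorescein (150 nM final) pre-incubated 15 min at 37 °C, then AAPH added (12 mM final). Fluorescence read every minute for 90 min (ex 485/em 535 nm). Net AUC (blank-subtracted) converted to Trolox equivalents using a Trolox standard curve (1-8 µM). Samples tested at 1-10 µM, in duplicate, with at least three independent assays.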

[5] = Metal chelating activity assessed as compound-copper complex formation at 37.5 uM after 30 mins by UV-visual spectrometry; type: physicochemical; settings: 0.5 h
Summary of the method: (§1)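 UV absorption spectra (200-600 nm) recorded for compound alone or with CuCl2, ZnCl2, AlCl3 or FeSO4 after 30 min incubation at room temperature.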

[6] = Metal chelating activity assessed as compound-zinc complex formation at 37.5 uM after 30 mins by UV-visual spectrometry; type: physicochemical; settings: 0.5 h; summary of the method: as §1
[7] = Metal chelating activity assessed as compound-aluminium complex formation at 37.5 uM after 30 mins by UV-visual spectrometry; type: physicochemical; settings: 0.5 h; summary of the method: as §1
[8] = Metal chelating activity assessed as compound-iron complex formation at 37.5 uM after 30 mins by UV-visual spectrometry; type: physicochemical; settings: 0.5 h; summary of the method: as §1
[9] = Permeability of the compound at 100 ug/ml after 18 hrs by PAMPA-BBB assay
[10] = biological target: T3, Amyloid-beta precursor protein (Homo sapiens, UniProt P05067); experiment: Inhibition of self-induced amyloid beta (1 to 42) (unknown origin) aggregation at 25 uM after 24 hrs by thioflavin-T fluorescence method
Summary of the method: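 HFIP-pretreated Aβ1-42 (25 µM final) incubated with compound (25 µM final) in 50 mM phosphate buffer pH 7.40 at 37 °C for 24 h. ThT (5 µM in 50 mM glycine-NaOH, pH 8.5) then added and fluorescence read at ex 446/em 490 nm. Background-subtracted inhibition = (1−IFi/IFc)×100. Run in triplicate.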

[11] = biological target: T3, Amyloid-beta precursor protein; experiment: Inhibition of Cu2+-induced amyloid beta (1 to 42) (unknown origin) aggregation at 25 uM after 24 hrs by thioflavin-T fluorescence method
Summary of the method: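 Aβ1-42 (25 µM final) mixed with Cu2+ (25 µM final) in HEPES (20 mM, pH 6.60, 150 mM NaCl), with or without compound (25 µM final), and incubated at 37 °C for 24 h. 5 µM ThT in glycine-NaOH pH 8.50 then added and fluorescence read at ex 446/em 490 nm. Percent inhibition calculated from background-subtracted signal. Run in triplicate.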

[12] = Metal chelating activity assessed as mole fraction of compound required to show 1:1 stoichiometry for Cu2+-compound complex at 37.5 uM after 30 mins by UV-visual spectrometry; type: physicochemical; settings: 0.5 h
Summary of the method: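 Molar-ratio titration of compound in methanol (37.5 µM final) with CuCl2 (3.75-150 µM final). UV spectra corrected by subtracting CuCl2 and compound at matching concentrations. Absorbance at 498 or 488 nm plotted against mole fraction; stoichiometry taken from the intersection of the fitted lines.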

[13] = biological target: T1, Amine oxidase [flavin-containing] A; experiment: Inhibition of human recombinant MAO-A at 10 uM using kynuramine as substrate after 30 mins by fluorescence spectrophotometry; settings: 0.5 h
Summary of the method: (§2)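 Recombinant human MAO-A or MAO-B (7.5 µg/mL) in 100 mM potassium phosphate with 20.2 mM KCl, pH 7.40. Kynuramine substrate at 45 µM (MAO-A) or 30 µM (MAO-B); DMSO below 4%. Incubated 37 °C for 30 min, stopped with 2N NaOH. 4-Hydroxyquinoline fluorescence read at ex 310/em 400 nm against a calibration curve. Single-concentration screen at 10 µM, in triplicate.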

[14] = biological target: T2, Amine oxidase [flavin-containing] B; experiment: Inhibition of human recombinant MAO-B at 10 uM using kynuramine as substrate after 30 mins by fluorescence spectrophotometry; settings: 0.5 h; summary of the method: as §2
[15] = biological target: T3, Amyloid-beta precursor protein; experiment: Displacement of [125I]-2-[(4-Aminophenyl)methylene]-5-iodo-3(2H)-benzofuranone from amyloid beta (1 to 42) (unknown origin) after 3 hrs by gamma counting method

T3 sequence (P05067 whole entry): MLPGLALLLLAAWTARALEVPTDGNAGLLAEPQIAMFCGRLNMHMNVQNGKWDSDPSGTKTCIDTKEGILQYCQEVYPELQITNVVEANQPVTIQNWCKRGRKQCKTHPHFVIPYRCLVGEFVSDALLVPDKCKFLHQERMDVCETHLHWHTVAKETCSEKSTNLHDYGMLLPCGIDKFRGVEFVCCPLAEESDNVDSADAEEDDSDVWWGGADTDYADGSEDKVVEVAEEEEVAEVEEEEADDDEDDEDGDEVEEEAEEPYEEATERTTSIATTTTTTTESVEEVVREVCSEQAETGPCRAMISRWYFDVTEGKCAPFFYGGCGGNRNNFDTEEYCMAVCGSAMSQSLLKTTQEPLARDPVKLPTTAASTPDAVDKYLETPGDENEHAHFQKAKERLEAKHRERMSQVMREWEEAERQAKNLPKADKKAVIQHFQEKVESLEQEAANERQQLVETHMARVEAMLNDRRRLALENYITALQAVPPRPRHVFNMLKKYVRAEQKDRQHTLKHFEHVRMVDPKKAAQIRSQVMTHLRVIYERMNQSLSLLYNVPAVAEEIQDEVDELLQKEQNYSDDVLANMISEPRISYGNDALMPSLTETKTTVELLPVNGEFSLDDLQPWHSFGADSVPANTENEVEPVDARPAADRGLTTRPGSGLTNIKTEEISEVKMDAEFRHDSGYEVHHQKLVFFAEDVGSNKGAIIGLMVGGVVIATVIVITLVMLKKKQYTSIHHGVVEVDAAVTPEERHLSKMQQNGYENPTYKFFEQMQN

Row | IC50 [1] | IC50 [2] | Ratio IC50 [3] | Activity [4] | Activity [5] | Activity [6] | Activity [7] | Activity [8] | Papp at 18 h, 100 ug/ml [9] | inhibition [10] | inhibition [11] | Activity [12] | inhibition at 10 µM [13] | inhibition at 10 µM [14] | Ki [15] | SMILES
1 | 271 nM | 393 nM | 0.69 | 1.9 equiv | Active | Active | Active | Not Active | 6.68 ×10⁻⁶ cm/s | 99.2% | 84% | 0.95 molar ratio | – | – | – | O=C1/C(=C/c2ccc(N3CCCCC3)cc2)Oc2cc(O)cc(O)c21
2 | – | 703 nM | > 14.2 | 1.62 equiv | – | – | – | – | – | 53.7% | 75.7% | – | 20.7% | – | – | COc1cc(O)c2c(c1)O/C(=C\c1ccc(N(C)C)cc1)C2=O
3 | – | 10800 nM | > 0.926 | 2.5 equiv | – | – | – | – | – | 77.7% | 52% | – | 15.8% | – | – | CN1CCN(c2ccc(/C=C3\Oc4cc(O)cc(O)c4C3=O)cc2)CC1
4 | – | – | – | 2.91 equiv | – | – | – | – | – | 98.2% | 90.1% | – | 13.5% | 0.88% | – | CN(C)c1ccccc1/C=C1\Oc2cc(O)cc(O)c2C1=O
5 | 457 nM | 391 nM | 1.17 | 1.56 equiv | – | – | – | – | – | 99.8% | 84.8% | – | – | – | – | O=C1/C(=C/c2ccc(N3CCCC3)cc2)Oc2cc(O)cc(O)c21
6 | – | – | – | 3.56 equiv | – | – | – | – | – | 38% | 20.9% | – | 13.9% | 8.7% | – | O=C1c2c(O)cc(O)cc2OC1Cc1ccc(N2CCOCC2)cc1 (stereo not drawn)
7 | – | – | – | – | – | – | – | – | – | – | – | – | – | – | 6.82 nM | CN(C)c1ccc(/C=C2\Oc3ccc([125I])cc3C2=O)cc1
8 | 233 nM | 5940 nM | 0.039 | 2.9 equiv | – | – | – | – | – | 97.4% | 61.4% | – | – | – | – | CN(C)c1ccc(/C=C2\Oc3cc(O)cc(O)c3C2=O)cc1
9 | – | – | – | 3.07 equiv | – | – | – | – | – | 42.7% | 40.5% | – | 23.5% | 27.2% | – | CN(C)c1ccc(CC2Oc3cc(O)cc(O)c3C2=O)cc1 (stereo not drawn)
10 | 27.9 nM | 808 nM | 0.035 | 1.97 equiv | – | – | – | – | – | 95.3% | 86.6% | – | – | – | – | CCN(C)c1ccc(/C=C2\Oc3cc(O)cc(O)c3C2=O)cc1
11 | – | 226 nM | > 44.2 | 1 equiv | Active | Active | Active | Not Active | 7.24 ×10⁻⁶ cm/s | 40.3% | 46% | 1.11 molar ratio | 18.3% | – | – | COc1cc(O)c2c(c1)O/C(=C\c1ccc(N3CCCCC3)cc1)C2=O
12 | 115 nM | 334 nM | 0.344 | 2.04 equiv | – | – | – | – | – | 91.7% | 88.9% | – | – | – | – | CCN(CC)c1ccc(/C=C2\Oc3cc(O)cc(O)c3C2=O)cc1
13 | – | – | – | 2.43 equiv | – | – | – | – | – | 22.3% | 71.6% | – | 16.8% | 13.5% | – | CN(C)c1ccc(/C=C2\Oc3cc(N(C)C)cc(O)c3C2=O)cc1
14 | – | 1500 nM | > 6.67 | 1.66 equiv | – | – | – | – | – | 44.1% | 47.5% | – | 18.4% | – | – | COc1cc(O)c2c(c1)O/C(=C\c1ccc(N3CCOCC3)cc1)C2=O
15 | 1080 nM | 340 nM | 3.18 | 2.5 equiv | – | – | – | – | – | 80.7% | 50.1% | – | – | – | – | O=C1/C(=C/c2ccc(N3CCOCC3)cc2)Oc2cc(O)cc(O)c21
